Data from ChEMBL document CHEMBL4406921, “Discovery of Axelopran (TD-1211): A Peripherally Restricted μ-Opioid Receptor Antagonist” (ACS Med Chem Lett, 2019).

Tests used:
[1] = Oral bioavailability in Sprague-Dawley rat at 5 mg/kg administered via gavage; assay type: ADME, organism-based; conditions: in vivo
Mus musculus [2] = test: Inhibition of morphine-induced delays in intestinal transit in po dosed ICR mouse administered via gavage pretreated with compound and 30 mins later injected with morphine followed 5 mins later by ingestion of test meal and measured after 60 mins; assay type: functional; conditions: for ED50: read-out: ID50 (the source's name)
Outline: (§1)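 Mice dosed orally; reversal of morphine-induced delay in intestinal transit, delay in gastric emptying, or hot plate antinociception measured; dose-dependent responses fitted to give ID50 in mg/kg.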

[3] = target: Kappa-type opioid receptor (Cavia porcellus, UniProt P41144); test: Displacement of [3H]-DPN from guinea pig kappa opioid receptor expressed in CHO-K1 cell membranes by radioligand binding assay
Outline: (§2)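 Membranes from CHO-K1 cells stably transfected with human recombinant μ or δ receptor, or guinea pig κ receptor; competition with [3H]-DPN radioligand; affinity reported as pKi.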

Mus musculus [4] = organism: Mus musculus; test: Peripheral selectivity index, ratio of ID50 for inhibition of morphine-induced antinociceptive activity in ICR mouse to ID50 for inhibition of morphine-induced delays in intestinal transit in ICR mouse; assay type: functional
Outline: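 Mice were dosed orally with antagonist at several doses and challenged with morphine. ID50 values were taken from dose-dependent reversal of morphine-induced hot plate antinociception (CNS) and of morphine-induced delay in intestinal transit (peripheral). The index is the hot plate ID50 divided by the intestinal transit ID50.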

[5] = Half life in dog liver microsomes at 3 uM; assay type: ADME, Canis lupus familiaris, Microsome
[6] = Half life in rat liver microsomes at 3 uM; assay type: ADME, Microsome
Mu-type opioid receptor [7] = target: T1, Mu-type opioid receptor (Homo sapiens, UniProt P35372); test: Displacement of [3H]-DPN from recombinant human mu opioid receptor expressed in CHO-K1 cell membranes by radioligand binding assay; outline: as §2
[8] = AUC(0 to t) in Sprague-Dawley rat at 5 mg/kg, po administered via gavage; assay type: ADME, organism-based; conditions: in vivo
[9] = Cmax in Sprague-Dawley rat at 5 mg/kg, po administered via gavage; assay type: ADME, organism-based; set-up: dose 5 mg/kg, route oral; conditions: in vivo
Mus musculus [10] = test: Inhibition of morphine-induced delays in gastric emptying in po dosed ICR mouse administered via gavage pretreated with compound and 30 mins later injected with morphine followed 5 mins later by ingestion of test meal and measured after 60 mins; assay type: functional; conditions: for ED50: read-out: ID50 (the source's name); outline: as §1
[11] = Permeability coefficient, Kp in human Caco2 cells; assay type: ADME, cell-based; conditions: Caco-2, read-out: Kp
Mu-type opioid receptor [12] = target: T1, Mu-type opioid receptor; test: Antagonist activity at human recombinant mu opioid receptor expressed in CHO-K1 cell membranes assessed as intrinsic activity at 10 pM to 20 uM incubated for 30 mins in presence of Eu-GTP by DELFIA GTP binding assay relative to DAMGO
Mus musculus [13] = organism: Mus musculus; test: Peripheral selectivity index, ratio of ID50 for inhibition of morphine-induced delays in gastric emptying in ICR mouse to ID50 for inhibition of morphine-induced delays in intestinal transit in ICR mouse; assay type: functional
[14] = Half life in Sprague-Dawley rat at 5 mg/kg, po administered via gavage; assay type: ADME, organism-based; conditions: in vivo
Mus musculus [15] = test: Inhibition of morphine-induced antinociceptive activity in po dosed ICR mouse administered via gavage pretreated with compound and 30 mins later injected with morphine and measured after 30 mins by hot plate test; assay type: functional; conditions: for ED50: read-out: ID50 (the source's name); outline: as §1
[16] = Half life in human liver microsomes at 3 uM; assay type: ADME, Microsome
[17] = target: Delta-type opioid receptor (Homo sapiens, UniProt P41143); test: Displacement of [3H]-DPN from recombinant human delta opioid receptor expressed in CHO-K1 cell membranes by radioligand binding assay; outline: as §2
Delta-type opioid receptor, sequence (P41143 whole entry): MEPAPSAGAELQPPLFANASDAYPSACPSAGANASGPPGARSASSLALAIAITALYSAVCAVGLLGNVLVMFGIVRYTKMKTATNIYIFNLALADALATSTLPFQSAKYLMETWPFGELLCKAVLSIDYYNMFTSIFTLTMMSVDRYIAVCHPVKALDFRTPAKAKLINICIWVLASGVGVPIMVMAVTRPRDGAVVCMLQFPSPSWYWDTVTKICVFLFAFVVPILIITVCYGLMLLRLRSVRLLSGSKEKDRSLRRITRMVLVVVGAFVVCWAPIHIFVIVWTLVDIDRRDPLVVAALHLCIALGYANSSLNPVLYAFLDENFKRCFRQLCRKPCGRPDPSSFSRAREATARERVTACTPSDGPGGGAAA

T1 sequence (P35372 whole entry): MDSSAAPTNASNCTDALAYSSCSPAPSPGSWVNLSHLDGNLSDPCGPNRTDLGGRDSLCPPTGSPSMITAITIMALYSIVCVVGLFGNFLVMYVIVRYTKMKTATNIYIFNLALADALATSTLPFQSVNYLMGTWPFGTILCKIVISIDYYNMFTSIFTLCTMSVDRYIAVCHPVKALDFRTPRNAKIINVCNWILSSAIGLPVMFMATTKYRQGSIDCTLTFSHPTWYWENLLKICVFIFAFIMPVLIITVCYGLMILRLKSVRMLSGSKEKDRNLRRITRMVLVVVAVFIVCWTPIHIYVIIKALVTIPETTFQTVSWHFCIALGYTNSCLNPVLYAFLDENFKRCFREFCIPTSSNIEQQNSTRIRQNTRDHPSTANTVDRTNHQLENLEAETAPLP
Kappa-type opioid receptor, sequence (P41144 whole entry): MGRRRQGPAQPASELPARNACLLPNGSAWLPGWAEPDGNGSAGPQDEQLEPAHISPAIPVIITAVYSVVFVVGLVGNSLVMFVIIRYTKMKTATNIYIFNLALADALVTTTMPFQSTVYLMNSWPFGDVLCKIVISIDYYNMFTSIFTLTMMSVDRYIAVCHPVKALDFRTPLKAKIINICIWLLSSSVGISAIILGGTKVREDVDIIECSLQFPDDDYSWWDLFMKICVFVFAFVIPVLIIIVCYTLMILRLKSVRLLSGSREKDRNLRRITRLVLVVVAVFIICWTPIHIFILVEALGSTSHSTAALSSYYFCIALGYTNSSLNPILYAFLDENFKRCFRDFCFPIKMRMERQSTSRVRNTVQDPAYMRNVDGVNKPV

Row | SMILES | bioavailability [1] [%] | ED50 (Mus musculus [2]) [mg/kg] | Ki [3] [nM] | Selectivity Index (Mus musculus [4]) | half-life at 3 µM [5] [h] | half-life at 3 µM [6] [h] | Ki (Mu-type opioid receptor [7]) [nM] | AUC(0-t) [8] [µg·h/mL] | Cmax [9] [µg/mL] | ED50 (Mus musculus [10]) [mg/kg] | Papp [11] [nm/s] | Intrinsic activity (Mu-type opioid receptor [12]) [%] | Selectivity Index (Mus musculus [13]) | half-life [14] [h] | ED50 (Mus musculus [15]) [mg/kg] | half-life at 3 µM [16] [h] | Ki [17] [nM] | inhibition (Mus musculus [2]) | inhibition (Mus musculus [10]) | inhibition (Mus musculus [15])
1 | C[C@H]1CN(C[C@H](Cc2ccccc2)C(=O)O)CC[C@@]1(C)c1cccc(O)c1 | 53 | 0.064 | 25.1 | 17 | > 1.5 | > 1.5 | 0.316 | 1.2 | 0.71 | 0.027 | 50 | -8 | 41 | 3.7 | 1.1 | > 1.5 | 15.8 |  |  | 
2 | NC(=O)c1cccc([C@H]2C[C@H]3CC[C@@H](C2)N3CCN(CC2CCCCC2)C(=O)Cc2nnn[nH]2)c1 |  |  | 1.58 |  | 1.5 | 1.5 | 0.398 |  |  |  | < 10 | 0 |  |  |  | 1.5 | 3.16 |  |  | 
3 | CS(=O)(=O)CC(=O)N(CCN1[C@@H]2CC[C@H]1C[C@@H](c1cccc(C(N)=O)c1)C2)CC1CCCCC1 | 60 | 0.49 | 0.1 | 49 | 0.467 | 0.833 | 0.1 | 1.3 | 0.88 | 0.33 | 180 | 0 | 73 | 1 | 24 | 1.5 | 1.26 | Dose-dependent effect | Dose-dependent effect | Dose-dependent effect
4 | COC(=O)N(CCN1[C@@H]2CC[C@H]1C[C@@H](c1cccc(C(N)=O)c1)C2)CC1CCCCC1 |  |  | 0.2 |  | 0.0333 | 0.0333 | 0.126 |  |  |  |  | 7 |  |  |  | 0.117 | 2.51 |  |  | 
5 | CC(C)(C)C(=O)N(CCN1[C@@H]2CC[C@H]1C[C@@H](c1cccc(C(N)=O)c1)C2)CC1CCCCC1 |  |  | 0.158 |  | 0.0333 | 0.2 | 0.126 |  |  |  |  | 3 |  |  |  | 0.15 | 2 |  |  | 
6 | NC(=O)c1cccc([C@H]2C[C@H]3CC[C@@H](C2)N3CCN(CC2CCCC2)C(=O)CO)c1 |  |  | 0.316 |  | 0.233 | 1.5 | 0.251 |  |  |  | 120 | 4 |  |  |  | 1.5 | 15.8 |  |  | 
7 | C[C@H]1CN(CCCc2ccccc2)CC[C@@]1(C)c1cccc(O)c1 |  |  | 0.794 |  |  | 0.1 | 0.1 |  |  |  |  | -21 |  |  |  |  | 1.26 |  |  | 
8 | NC(=O)c1cccc([C@H]2C[C@H]3CC[C@@H](C2)N3CCN(CCc2ccccc2)C(=O)CO)c1 |  |  |  |  | 1.02 | 0.567 |  |  |  |  | 160 |  |  |  |  | 1.5 | 20 |  |  | 
9 | CC(C)NC(=O)N(CCN1[C@@H]2CC[C@H]1C[C@@H](c1cccc(C(N)=O)c1)C2)CC1CCCCC1 |  |  | 0.158 |  | 0.233 | 0.333 | 0.2 |  |  |  | 360 | 21 |  |  |  |  | 1.26 |  |  | 
10 | CCCCCCN(CCN1[C@@H]2CC[C@H]1C[C@@H](c1cccc(C(N)=O)c1)C2)C(=O)CO |  |  | 3.16 |  | 0.183 | 1.18 | 0.794 |  |  |  | 450 | -9 |  |  |  | 1.5 | 63.1 |  |  | 
11 | NC(=O)c1cccc([C@H]2C[C@H]3CC[C@@H](C2)N3CCN(CC2CCOCC2)C(=O)CO)c1 |  |  | 6.31 |  | 1.5 | 1.5 | 12.6 |  |  |  | < 10 | 0 |  |  |  | 1.5 | 200 |  |  | 
12 | CCC(CC)CN(CCCCCCN1[C@@H]2CC[C@H]1C[C@@H](c1cccc(C(N)=O)c1)C2)C(=O)CO |  |  |  |  | 0.15 | 0.433 | 1 |  |  |  |  | -2 |  |  |  | 0.15 | 25.1 |  |  | 
13 | CCC(CC)CN(CCCCN1[C@@H]2CC[C@H]1C[C@@H](c1cccc(C(N)=O)c1)C2)C(=O)CO |  |  |  |  | 1.5 | 1.5 | 0.631 |  |  |  |  | -1 |  |  |  | 0.35 | 20 |  |  | 
14 | CS(=O)(=O)N(CCN1[C@@H]2CC[C@H]1C[C@@H](c1cccc(C(N)=O)c1)C2)CC1CCCCC1 |  |  | 0.794 |  | 0.0333 | 0.217 | 0.251 |  |  |  |  | 1 |  |  |  | 0.317 | 7.94 |  |  | 
15 | CCC(CC)CN(CCCCCN1[C@@H]2CC[C@H]1C[C@@H](c1cccc(C(N)=O)c1)C2)C(=O)CO |  |  |  |  | 0.317 | 0.467 | 0.631 |  |  |  |  | 1 |  |  |  | 0.2 | 20 |  |  | 
16 | NC(=O)c1cccc([C@H]2C[C@H]3CC[C@@H](C2)N3CCN(CC2CCC2)C(=O)CO)c1 |  |  | 0.631 |  | 1.5 | 1.5 | 1.58 |  |  |  | 140 | 13 |  |  |  | 1.5 | 31.6 |  |  | 
17 | C[C@H]1CN(CCC(=O)O)CC[C@@]1(C)c1cccc(O)c1 |  |  |  |  |  | > 1.5 | 631 |  |  |  | < 10 | 4 |  |  |  |  | 3160 |  |  | 
18 | CN(C)S(=O)(=O)N(CCN1[C@@H]2CC[C@H]1C[C@@H](c1cccc(C(N)=O)c1)C2)CC1CCCCC1 |  |  | 0.2 |  | 0.0833 | 0.133 | 0.2 |  |  |  |  | 0 |  |  |  | 0.15 | 2 |  |  | 
19 | CCC(CC)CN(CCCN1[C@@H]2CC[C@H]1C[C@@H](c1cccc(C(N)=O)c1)C2)C(=O)CO |  |  | 0.2 |  | 1.5 | 1.48 |  |  |  |  | 200 | 3 |  |  |  | 1.5 | 3.16 |  |  | 
20 | NC(=O)c1cccc([C@H]2C[C@H]3CC[C@@H](C2)N3CCN(CC2CCCCC2)C(=O)CO)c1 | 61 | 0.1 | 0.126 | 42 | 0.3 | 1.28 | 0.1 | 0.43 | 0.29 | 0.046 | 400 | -3 | 91 | 1.3 | 4.2 | 1.32 | 3.98 | Dose-dependent effect | Dose-dependent effect | Dose-dependent effect
21 | NC(=O)c1cccc([C@H]2C[C@H]3CC[C@@H](C2)N3CCN(Cc2ccccc2)C(=O)CO)c1 |  |  | 0.2 |  | 1.5 | 1.42 |  |  |  |  | 210 | -3 |  |  |  | 1.5 | 5.01 |  |  | 
22 | CC(=O)N(CCN1[C@@H]2CC[C@H]1C[C@@H](c1cccc(C(N)=O)c1)C2)CC1CCCCC1 |  |  | 0.126 |  | 0.267 | 1.23 | 0.1 |  |  |  |  | -1 |  |  |  | 1.05 | 1.58 |  |  | 
23 | NC(=O)c1cccc([C@H]2C[C@H]3CC[C@@H](C2)N3CCN(CC2CCCCC2)C(=O)c2ccco2)c1 |  |  | 0.1 |  | 0.0333 | 0.167 | 0.1 |  |  |  |  | 1 |  |  |  | 0.283 | 1.26 |  |  | 
24 | CCC(CC)CN(CCN1[C@@H]2CC[C@H]1C[C@@H](c1cccc(C(N)=O)c1)C2)C(=O)CO |  |  | 0.126 |  | 1.25 | 1.5 | 0.158 |  |  |  | 320 | 9 |  |  |  | 1.5 | 12.6 |  |  | 
25 | O=C1CC[C@@]2(O)[C@H]3Cc4ccc(O)c5c4[C@@]2(CCN3CC2CC2)[C@H]1O5 [NALTREXONE] |  | 0.6 |  |  |  |  |  |  |  | 0.5 | 840 |  |  |  | 0.82 |  |  |  |  | 
